Measured values published in ChEMBL document CHEMBL3091399, “Protease inhibitors from Microcystis aeruginosa bloom material collected from the Dalton Reservoir, Israel” (J Nat Prod, 2013).
Calls of active or inactive are those of the source. The rule behind the calls is not given here. *1 amine or outer side, *2 acyl side, *3 side chain or, on linkers, in order; H or OH if unused. Where a SMILES comes first, the peptide text is derived from it. Bridges are numbered along the chain shown (N, C = ends). [ ]: non-standard residue; d: D form. hTyr = N[C@@H](CCc1ccc(O)cc1)C(=O)O; NMeA = CN[C@@H](C)C(=O)O; CO = O=C([*:1])[*:2]

Columns and labels:
Trypsin [1] = molecular target: T1, Trypsin (Homo sapiens, UniProt P07477+P07478+P35030); assay: Inhibition of trypsin (unknown origin) using benzoyl-L-arginine-p-nitroanilide hydrochloride as substrate preincubated at 45.5 uM for 5 mins before substrate addition measured after 30 mins; format: protein assay
Outline: (§1)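 Trypsin stock 1 mg/mL in 0.05 M Tris-HCl/100 mM NaCl/1 mM CaCl2, pH 7.5. Substrate in 1:9 DMSO/Tris buffer. Samples from 1 mg/mL DMSO stocks. Enzyme and sample are preincubated in buffer at 37 °C for 5 min. Substrate is then added and kinetics are read at 405 nm, 37 °C, for 30 min. Percent inhibition is taken against a DMSO vehicle control.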

Prothrombin [2] = molecular target: T2, Prothrombin (Homo sapiens, UniProt P00734); assay: Inhibition of thrombin (unknown origin) using z-Gly-Pro-Arg-4MbetaNA-acetate as substrate preincubated at 45.5 uM for 20 mins before substrate addition measured after 20 mins
Outline: (§2)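 Thrombin stock 0.5 mg/mL in 0.2 M Tris-HCl, pH 8. Substrate stock 0.5 mg/mL in water. Test samples from 1 mg/mL DMSO stocks. Enzyme and sample are preincubated in buffer at 25 °C for 20 min. Substrate is then added and kinetics are read at 405 nm, 25 °C, for 20 min. Percent inhibition is taken against a DMSO-only control.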

Trypsin [3] = molecular target: T1, Trypsin; assay: Inhibition of trypsin (unknown origin) using benzoyl-L-arginine-p-nitroanilide hydrochloride as substrate preincubated for 5 mins before substrate addition measured after 30 mins; format: protein assay; outline: as §1
Prothrombin [4] = molecular target: T2, Prothrombin; assay: Inhibition of thrombin (unknown origin) using z-Gly-Pro-Arg-4MbetaNA-acetate as substrate preincubated for 20 mins before substrate addition measured after 20 mins; outline: as §2

Row | SMILES | inhibition (Trypsin [1]) | inhibition (Prothrombin [2]) | IC50 (Trypsin [3]) [µM] | inhibition (Trypsin [3]) | other results
1 | CC[C@H](C)[C@@H]1NC(=O)[C@H](Cc2ccccc2)N(C)C(=O)[C@H]([C@@H](C)CC)N2C(=O)[C@H](CC[C@H]2O)NC(=O)[C@H](CCCNC(=N)N)NC(=O)[C@@H](NC(=O)[C@H](O)COS(=O)(=O)O)[C@@H](C)OC1=O |  |  |  | Active | 
2 | CC[C@H](C)[C@@H]1NC(=O)[C@H](Cc2ccccc2)N(C)C(=O)[C@H]([C@@H](C)CC)N2C(=O)[C@H](CC[C@H]2OC)NC(=O)[C@H](CCCNC(=N)N)NC(=O)[C@@H](NC(=O)[C@H](O)COS(=O)(=O)O)[C@@H](C)OC1=O |  |  |  | Active | 
3 | CC[C@H](C)[C@@H]1NC(=O)[C@H](Cc2ccccc2)N(C)C(=O)[C@H]([C@@H](C)CC)N2C(=O)[C@H](CC[C@H]2OC)NC(=O)[C@H](CCCNC(=N)N)NC(=O)[C@@H](NC(=O)[C@@H](COS(=O)(=O)O)OS(=O)(=O)O)[C@@H](C)OC1=O |  |  |  | Active | 
4 | C=C(C)C(O)CC/C(C)=C/CN(CCCC(C(=O)[O-])[N+](C)(C)C)C(=N)N (stereo not given) | inactive | inactive |  |  | 
5 | CC(C)C[C@@H](NC(=O)[C@H](O)Cc1ccc(O)c(Cl)c1)C(=O)N1[C@H](C(=O)NCCCCNC(=N)N)C[C@@H]2CC[C@@H](OS(=O)(=O)O)C[C@@H]21 |  | inactive | 9.5 |  | 
6 | N=C(N)NCCCCNC(=O)[C@@H]1C[C@@H]2CC[C@@H](O)C[C@@H]2N1C(=O)[C@H](Cc1ccccc1)NC(=O)[C@@H](O)Cc1ccc(O)c(Cl)c1 |  |  | 30.8 |  | IC50 (Prothrombin [4]): 15.5 µM
7 | CC[C@H](C)[C@@H]1NC(=O)[C@H](Cc2ccccc2)N(C)C(=O)[C@H]([C@@H](C)CC)N2C(=O)[C@H](CC[C@H]2O)NC(=O)[C@H](CCCNC(=N)N)NC(=O)[C@@H](NC(=O)[C@@H](COS(=O)(=O)O)OS(=O)(=O)O)[C@@H](C)OC1=O |  |  |  | Active | 

Now from value to compound, other results behind:

Row | inhibition (Trypsin [1]) | inhibition (Prothrombin [2]) | IC50 (Trypsin [3]) [µM] | SMILES | inhibition (Trypsin [3]) | other results
8 | inactive | inactive |  | NC(=O)[C@@H]1C[C@@H]2CC[C@H](O)C[C@@H]2N1C(=O)[C@@H](Cc1ccccc1)NC(=O)[C@H](O)Cc1ccc(O)cc1 |  | 
9 | inactive | inactive |  | CC[C@H](C)[C@@H]1NC(=O)[C@H](NC(=O)N[C@@H](CCCNC(=N)N)C(=O)O)CCCCNC(=O)[C@H](Cc2ccccc2)NC(=O)[C@H](C)N(C)C(=O)[C@H](CCc2ccc(O)cc2)NC1=O ({Arg-CO}-[dK]I[hTyr][NMeA]F; lactam 1-C) |  | 
10 | inactive | inactive |  | NC(=O)[C@@H]1C[C@@H]2CC[C@H](O)C[C@@H]2N1C(=O)[C@@H](Cc1ccc(O)cc1)NC(=O)[C@H](O)Cc1ccc(O)cc1 |  | 
11 |  | inactive | 19 | N=C(N)NCCCCNC(=O)[C@@H]1C[C@@H]2CC[C@@H](O)C[C@@H]2N1C(=O)[C@H](Cc1ccccc1)NC(=O)[C@H](O)Cc1ccc(O)c(Cl)c1 |  | 
12 |  | inactive | 7.3 | CC(C)C[C@@H](NC(=O)[C@H](O)Cc1cc(Cl)c(O)c(Cl)c1)C(=O)N1[C@H](C(=O)NCCCCNC(=N)N)C[C@@H]2CC[C@@H](OS(=O)(=O)O)C[C@@H]21 |  | 
